Test [1] addresses Triosephosphate isomerase, glycosomal (Trypanosoma cruzi) (UniProt P52270). The test can be described thus: Inhibition of Trypanosoma cruzi triosephosphate isomerase at 400 uM after 2 hrs. The procedure, abridged:
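Recombinant E. coli-expressed enzyme, dialyzed into 100 mM triethanolamine/10 mM EDTA pH 7.4, was incubated with compound (DMSO stock) in 100 mM triethanolamine, 10 mM EDTA, pH 7.4, 10% DMSO at 36 °C for 2 h. An aliquot was then assayed for activity (glyceraldehyde 3-phosphate to dihydroxyacetone phosphate, α-glycerol phosphate dehydrogenase-coupled) with 5 ng enzyme. Irreversible inhibition was scored as loss of activity; means of two experiments.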

Test [2] is described as follows: Selectivity for Trypanosoma cruzi triosephosphate isomerase over human triosephosphate isomerase.
Test [3] has as its system Trypanosoma cruzi. The test is described as follows: Antiparasitic activity against Trypanosoma cruzi T2 epimastigotes assessed as growth inhibition at 25 uM after 5 days. The format is functional. An outline of the steps: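 Late-log epimastigotes were grown axenically at 28 °C in BHI-tryptose with 5% fetal calf serum and seeded at 2×10^6/mL in medium containing compound (DMSO stock; final DMSO ≤1%, 1% DMSO control). Growth was read as A590 at day 0 and day 5. Inhibition = {1 − [(Ap − A0p)/(Ac − A0c)]} × 100. Means of two experiments.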

SMILES strings stand for the structures. Activity calls are given as the source filed them. The rule behind the calls is not given here.

The text below walks through data of ChEMBL document CHEMBL1629474, “Massive screening yields novel and selective Trypanosoma cruzi triosephosphate isomerase dimer-interface-irreversible inhibitors with anti-trypanosomal activity” (Eur J Med Chem, 2010).

Broadly, the inhibition is the relative decrease from the control value, in per cent.

Triosephosphate isomerase, glycosomal (Trypanosoma cruzi), sequence (P52270 whole entry): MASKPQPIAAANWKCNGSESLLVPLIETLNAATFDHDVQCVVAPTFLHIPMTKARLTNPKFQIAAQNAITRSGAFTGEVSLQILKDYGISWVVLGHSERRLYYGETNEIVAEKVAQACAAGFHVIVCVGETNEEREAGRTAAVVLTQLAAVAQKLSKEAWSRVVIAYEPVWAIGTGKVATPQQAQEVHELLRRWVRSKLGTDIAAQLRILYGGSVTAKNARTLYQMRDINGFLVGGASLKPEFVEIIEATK

With `Cc1nnc[n+]([O-])c1/C=C/c1ccc(N(C)C)cc1`, in test [1], the inhibition was determined as 8%. Besides, the Ratio in test [2] was more than 4. Also, the result in test [3] was Active.
Regarding `CCCN(CCOCCn1nc(OCc2ccccc2)c2cc([N+](=O)[O-])ccc21)CCC(C)C1CC=C(C)CC1` (stereo not given), the inhibition in test [1] was determined as 0%. Besides, in test [2], the Ratio is more than 4. Also, the outcome in test [3] was Active.
Turning to `O=C(N/N=C/c1ccc([N+](=O)[O-])o1)Oc1ccccc1`, the inhibition in test [1] stood at 27%. In addition, the Ratio in test [2] is more than 4. Besides, in test [3], the outcome was Active.
The compound `O=C(CCl)Oc1ccc2c(c1)[n+]([O-])c1cc(Br)ccc1[n+]2[O-]` yielded an inhibition in test [1] of 50%. Moreover, in test [2], the Ratio was more than 4. Moreover, the outcome in test [3] was Active.
Taken in the same sequence, the figures for `O=C1C(=Cc2ccc([N+](=O)[O-])s2)C(=O)N(C2CCCCC2)S(=O)(=O)N1C1CCCCC1` were 49%, more than 4 and “Active”.
On to `O=C(/C=C/c1ccccc1)c1ccccc1`, for which, in test [1], the inhibition is 33%. For the same compound, the Ratio in test [2] was more than 4. The result in test [3] was Active.
`CCCCNC(=O)c1ccc2no[n+]([O-])c2c1` had an inhibition in test [1] of 12%. In addition, the Ratio in test [2] was more than 4. In test [3], the result was Active.
Taken in the same sequence, the figures for `Cc1nncnc1CC(c1ccc([N+](=O)[O-])cc1)[N+]1([O-])CCOCC1` (stereo not given) were 38%, more than 4 and “Active”.
The compound `CCCCNC(=O)N/N=C/c1ccc2no[n+]([O-])c2c1` returned an inhibition in test [1] of 38%. Moreover, the Ratio in test [2] is more than 4. The outcome in test [3] was Active.
`Oc1ccc(N/C(S)=N/c2ccccc2)cc1` displayed an inhibition in test [1] of 24%. Besides, in test [2], the Ratio was more than 4. Moreover, in test [3], the outcome was Active.
Take `COc1ccc(/C=C/c2c(C)nnc[n+]2[O-])cc1`: in test [1], the inhibition was 11%. Besides, the Ratio in test [2] was more than 4. Also, the result in test [3] was Active.
In the case of `[O-][N+]1=c2ccccc2=[N+]([O-])C12CCCC2`, in test [1], the inhibition worked out at 12%. Besides, the Ratio in test [2] was more than 4. Also, the result in test [3] was Active.
`C=C(C)CNC(=O)Oc1ccccc1` displayed an inhibition in test [1] of 48%. Further, the Ratio in test [2] is more than 4. Further, the outcome in test [3] was Active.
The compound `C=CCNC(=S)N/N=C/C=C/c1ccco1` came in with an inhibition in test [1] of 15%. Moreover, the Ratio in test [2] is more than 4. Further, the outcome in test [3] was Active.
In turn, `COCCNC(=O)N/N=C/c1ccc([N+](=O)[O-])o1` registered an inhibition in test [1] of 5%. For the same compound, the Ratio in test [2] is more than 4. The outcome in test [3] was Active.
The compound `CCCCCCNC(=O)N/N=C/C=C/c1ccc([N+](=O)[O-])o1` came in with an inhibition in test [1] of 72%. In addition, the Ratio in test [2] was more than 4. The result in test [3] was Active.
As for `O=[N+]([O-])c1ccc(N2CCSCC2)c([N+](=O)[O-])c1`, the inhibition in test [1] amounted to 20%. Moreover, in test [2], the Ratio is more than 4. In addition, the outcome in test [3] was Active.
Take `NC(=O)N/N=C/c1ccc2no[n+]([O-])c2c1`: in test [1], the inhibition is 73%. In addition, the Ratio in test [2] is more than 4. In addition, in test [3], the result was Active.
Take `N#Cc1c2ccccc2[n+]([O-])n1-c1cccc2ccccc12`: the inhibition in test [1] was found to be 16%. Also, the Ratio in test [2] is more than 4. Moreover, the outcome in test [3] was Active.
As for `COc1nn(CCOCCN2CCN(C/C=C/c3ccccc3)CC2)c2ccc([N+](=O)[O-])cc12`, in test [1], the inhibition is 0%. Besides, in test [2], the Ratio is more than 4. The result in test [3] was Active.
`CCOC(=O)c1nsc(-c2cc(C(C)(C)C)c(O)c(C(C)(C)C)c2)n1`: in test [1], the inhibition was found to be 65%. In addition, in test [2], the Ratio was more than 4. Also, the outcome in test [3] was Active.
In test [1], `CC(=O)Oc1c(C)c(C)c2c(c1C)CCC(C)(C(=O)NCCO[N+](=O)[O-])O2` (stereo not given) registered an inhibition of 7%.
On the same count and under the same terms, the value for `[O-][n+]1onc(-c2ccccc2)c1CO` was 23%.
